Read-outs that look alike come from different tables or passages of the source.
Legend:
CNOT6L = CNOT6L (Homo sapiens, UniProt Q96LI5); assay: Gel-based deadenylase assay, CNOT6L; format: biochemical
[1] = system: GDF15 and FGF21 mRNAs in Huh7 cells; assay: Hepatokine mRNA and protein levels in Huh7 cells; format: cell-based, human; conditions: for EC50: Homo sapiens
CNOT8 = CNOT8 (Homo sapiens, UniProt Q9UFF9); assay: Gel-based deadenylase assay, CNOT8; format: biochemical
Procedure, shortened: (§1)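 Enzymes were expressed in and purified from E. coli BL21: the human CNOT6 catalytic domain (aa 153–557) and full-length human CNOT7 and CNOT8. Each enzyme (2.5 μM final) was preincubated with inhibitor at the indicated concentrations for 1 h at 37 °C. 5′-FITC-labelled poly(A)20 RNA (50 nM final) was then added for 1.5 h at 37 °C, and deadenylation was resolved on gel.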

CNOT6 = CNOT6 (Homo sapiens, UniProt Q9ULM6); assay: Gel-based deadenylase assay, CNOT6; format: biochemical; conditions: compared to CNOT6L
Procedure, shortened: as §1

[2] = system: GDF15 and FGF21 mRNAs in primary hepatocytes and Huh7 cells; assay: mRNA stability assay with actinomycin D; format: cell-based; conditions: with actinomycin D 5 μg/mL; iD1 5 μM
Procedure, shortened: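 Mouse primary hepatocytes and Huh7 cells were treated with actinomycin D (5 μg/mL) plus DMSO vehicle or test compound (5 μM in hepatocytes) for a time course. Before actinomycin D, Huh7 cells were pretreated with Wy-14643 (200 μM, 6 h) to induce FGF21 mRNA. Transcripts were measured by RT-qPCR, normalized to Hprt or GAPDH, and expressed as percent of the initial level. Half-lives were fitted by first-order decay; n = 3.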

[3] = system: neurons in NTS, AP and PVN; assay: c-Fos immunofluorescence in the brain; format: in vivo, mouse
WT mice [4] = format: in vivo, mouse; conditions: single administration
[5] = system: promoter activity of GDF15 and FGF21 genes; assay: Promoter luciferase reporter assay in Huh7 cells; format: cell-based, human
Procedure, shortened: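 Human GDF15 or FGF21 promoters were PCR-amplified from Huh7 genomic DNA and placed upstream of firefly luciferase; a promoter-less construct served as control. Constructs (50–100 ng) were lipofected into Huh7 cells with a Renilla luciferase (TK) control, and cells were treated with vehicle or test compound. Firefly activity was read by dual-luciferase assay and normalized to Renilla.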

[6] = system: hepatic Gdf15 and Fgf21 mRNAs, serum GDF15 and FGF21; assay: Hepatokine levels after intraperitoneal administration in WT C57BL/6J mice; format: in vivo, mouse
Procedure, shortened: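 WT mice received test compound ip at 2 mg/kg. For fasting/refeeding, mice were fed, fasted 24 h, or refed 2 h after a 24 h fast, and were injected 3 h before dissection. For exercise, mice ran to exhaustion on a 10°-sloped shock treadmill and were sampled before, immediately after, or 3 h after running, with food and water available. Poly(I:C) was given ip at 10 mg/kg. Hepatic mRNA was measured by RT-qPCR (Hprt-normalized) and serum GDF15/FGF21 by ELISA.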

WT mice [7] = assay: Food intake and body weight after a single administration in mice; format: in vivo, mouse; conditions: for ED50: Mus musculus, ip
[8] = system: translation of Gdf15 and Fgf21 mRNAs in liver; assay: Polysome profiling of livers of treated mice; format: in vivo, mouse
[9] = system: 3' UTRs of human GDF15 and FGF21 and mouse Gdf15 and Fgf21 mRNAs; assay: 3' UTR luciferase assay in Huh7 cells; format: cell-based
Procedure, shortened: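 Human GDF15/FGF21 3′UTRs (amplified from Huh7 cDNA) and mouse Gdf15/Fgf21 3′UTRs (from WT mouse liver cDNA) were cloned downstream of the firefly luciferase coding region. These plasmids (50–100 ng) were lipofected into Huh7 cells together with a Renilla luciferase (TK) control. Firefly and Renilla activities were measured by dual-luciferase assay, and firefly signal was normalized to Renilla to correct for transfection efficiency.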

[10] = system: Gdf15 and Fgf21 mRNAs in primary hepatocytes; assay: Hepatokine mRNA levels in mouse primary hepatocytes; format: cell-based; conditions: for EC50: Mus musculus, Hepatocyte
Procedure, shortened: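 Hepatocytes were isolated from 8-week-old male mice by portal vein perfusion and collagenase digestion, Percoll-purified, plated on collagen I, and cultured in William's E medium. Huh7 cells were grown in DMEM with 10% FBS. Cells were exposed to test compound at graded concentrations and for various times. mRNAs were quantified by RT-qPCR, normalized to Hprt (mouse) or GAPDH (human); n = 3 per group. EC50 was derived from the concentration–response curves.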

CNOT7 = CNOT7 (Homo sapiens, UniProt Q9UIV1); assay: Gel-based deadenylase assay, CNOT7; format: biochemical
Procedure, shortened: as §1

WT mice [11] = assay: Oxygen consumption and RER; format: in vivo, mouse
Procedure, shortened: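 WT mice received a single ip injection of vehicle or test compound (2 mg/kg). They were then housed singly on a 12 h light/dark cycle, either fed or food-deprived. VO2 and VCO2 were recorded at 25 °C by indirect calorimetry, and dark- and light-cycle averages were taken. VO2 was expressed per kg body weight per hour, and RER was calculated as VCO2/VO2.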

[12] = system: C57BL/6J WT mice kept on a high-fat diet; assay: HFD-induced obese mouse model, treatment twice a week for 12 weeks; format: in vivo
Procedure, shortened: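 From 8 weeks of age, male and female C57BL/6J mice were fed high-fat diet for 12 weeks and given test compound (2 mg/kg) or vehicle ip twice weekly. Measurements included: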

[13] = ref Xiong et al., 2017; cited from earlier work
[14] = male and female mice, IP twice a week

CNOT8, sequence (Q9UFF9 whole entry, the tested form may be a part): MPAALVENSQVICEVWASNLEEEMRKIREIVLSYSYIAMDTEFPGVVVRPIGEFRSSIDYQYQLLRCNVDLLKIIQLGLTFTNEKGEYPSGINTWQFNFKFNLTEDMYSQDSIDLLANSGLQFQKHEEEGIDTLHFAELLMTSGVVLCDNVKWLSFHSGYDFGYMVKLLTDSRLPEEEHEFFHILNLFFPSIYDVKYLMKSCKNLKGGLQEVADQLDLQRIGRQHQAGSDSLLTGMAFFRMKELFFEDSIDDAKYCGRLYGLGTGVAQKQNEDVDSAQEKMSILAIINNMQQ
CNOT7, sequence (Q9UIV1 whole entry): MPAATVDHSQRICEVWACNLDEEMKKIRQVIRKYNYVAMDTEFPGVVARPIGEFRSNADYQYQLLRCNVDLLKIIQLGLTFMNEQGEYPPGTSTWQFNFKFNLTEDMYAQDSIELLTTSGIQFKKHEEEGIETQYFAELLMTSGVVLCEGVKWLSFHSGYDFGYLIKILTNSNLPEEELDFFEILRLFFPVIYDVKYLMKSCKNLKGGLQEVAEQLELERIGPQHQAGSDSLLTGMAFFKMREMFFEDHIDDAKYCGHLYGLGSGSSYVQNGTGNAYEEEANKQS
CNOT6L, sequence (Q96LI5 158-555): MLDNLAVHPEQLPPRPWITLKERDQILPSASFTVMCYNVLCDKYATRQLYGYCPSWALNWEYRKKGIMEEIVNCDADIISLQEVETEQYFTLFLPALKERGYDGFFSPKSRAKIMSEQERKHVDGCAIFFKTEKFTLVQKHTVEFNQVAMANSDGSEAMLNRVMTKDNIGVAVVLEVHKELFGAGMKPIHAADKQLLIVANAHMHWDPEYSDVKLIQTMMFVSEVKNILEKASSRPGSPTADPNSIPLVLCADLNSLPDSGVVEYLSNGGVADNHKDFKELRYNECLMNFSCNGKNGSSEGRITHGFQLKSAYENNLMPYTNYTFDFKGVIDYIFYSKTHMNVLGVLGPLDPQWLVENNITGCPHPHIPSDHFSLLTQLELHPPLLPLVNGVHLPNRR
CNOT6, sequence (Q9ULM6 153-557): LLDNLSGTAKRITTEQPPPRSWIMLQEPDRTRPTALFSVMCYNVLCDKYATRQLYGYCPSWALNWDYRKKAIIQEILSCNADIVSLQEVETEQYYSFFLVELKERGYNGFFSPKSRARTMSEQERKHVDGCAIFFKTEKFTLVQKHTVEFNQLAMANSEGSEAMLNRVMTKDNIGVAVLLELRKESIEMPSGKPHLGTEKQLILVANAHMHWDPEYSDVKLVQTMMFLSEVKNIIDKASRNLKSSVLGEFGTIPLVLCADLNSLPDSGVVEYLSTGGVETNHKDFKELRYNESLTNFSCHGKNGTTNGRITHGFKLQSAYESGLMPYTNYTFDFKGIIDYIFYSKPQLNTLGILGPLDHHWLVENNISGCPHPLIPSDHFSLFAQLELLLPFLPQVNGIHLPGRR

Nc1ncnc2c1ncn2[C@@H]1O[C@H](COP(=O)(O)O)[C@@H](O)[C@H]1O [AMP]
IC50 (CNOT6L): 76300 nM

Cc1cccc(Nc2cc(Cl)nc(SCC(=O)O)n2)c1C [WY-14643, reference compound]
FGF21 mRNA in Huh7 cells ([1]; 200 μM, 6 h): increased

CC(C)=CCC(O)C1=CC(=O)c2c(O)ccc(O)c2C1=O (stereo not drawn) [iD1]
inhibition of CNOT8 (CNOT8): did not inhibit | inhibition of CNOT6 (CNOT6): modestly inhibited | degradation of GDF15 and FGF21 mRNAs [2]: potently suppressed degradation | EC50 ([1]; Huh-7, read-out: EC50 for FGF21 mRNA): 1610 nM | EC50 ([1]; Huh-7, read-out: EC50 for GDF15 mRNA): 530 nM | GDF15 and FGF21 protein abundance ([1]; Huh7 cells): increased | effects of thapsigargin and WY-14643 on GDF15 and FGF21 mRNA levels ([1]; combination, Huh7 cells, 6 h): potentiated | c-Fos staining within NTS and AP ([3]; 3 h after administration): robust c-Fos staining | c-Fos staining within PVN in the hypothalamus ([3]; after administration): Robust c-Fos staining | serum insulin levels (WT mice [4]): decrease | serum ketone body levels (WT mice [4]): increasing | serum triglycerides (WT mice [4]): reduced | promoter activity of GDF15 and FGF21 genes [5]: did not alter | levels of hepatic Gdf15 and Fgf21 mRNAs and serum GDF15 and FGF21 proteins ([6]; 3 h after one-time IP injection, 2 mg/kg): significantly increased | degradation of Gdf15 and Fgf21 mRNAs post-exercise ([6]; 3 h post-exercise recovery period, liver): attenuated degradation | Fgf21 mRNA suppression induced by refeeding ([6]; liver, refed after 24 h fasting): attenuated | effects on food intake, body weight, serum triglycerides, ketone bodies, hepatic Gdf15 and Fgf21 mRNAs in Cnot6l−/− mice (WT mice [7]; Cnot6l whole-body KO mice): did not induce significant effects | ED50 (WT mice [7]; read-out: EC50 for body weight): 1.23 mg/kg | ED50 (WT mice [7]; read-out: EC50 for food intake): 1.43 mg/kg | body weight (WT mice [7]; single administration): significantly reduced | global translation [8]: did not affect | translational efficacy of Gdf15 and Fgf21 mRNAs [8]: not affected | decrease of luciferase activity by 3' UTRs of GDF15/FGF21 mRNAs [9]: reversed | EC50 ([10]; read-out: EC50 for Fgf21 mRNA): 2080 nM | EC50 ([10]; read-out: EC50 for Gdf15 mRNA): 1110 nM | levels of hepatokine mRNAs (GDF15, FGF21, INHBE, ADM, ADAMTS1, HBEGF) ([10]; mouse primary hepatocytes and Huh7 cells, dose- and time-dependent): increased | inhibition of CNOT7 (CNOT7): did not inhibit | oxygen consumption (WT mice [11]; fasted condition, relative to Veh): consumed more oxygen | respiratory exchange rate (RER) (WT mice [11]; fed condition): significantly reduced | obesity-induced hyperlipidemia, hyperglycemia, and hyperinsulinemia ([12]; HFD): ameliorated | hepatic steatosis and lipid accumulation in adipose tissues ([12]; HFD obese mice): reversed | insulin sensitivity and glucose tolerance ([12]; HFD, long-term treatment, ITT and GTT): improved | HFD-induced gain of body weight [12, 14]: dramatically decreased | food intake on HFD [12, 14]: suppressed

C/C=C(/C)C(=O)O[C@H]1C(C)=C2[C@H]([C@@H]1OC(=O)CCCCCCC)[C@@](C)(OC(C)=O)C[C@H](OC(=O)CCC)[C@@]1(O)[C@H]2OC(=O)[C@@]1(C)O [thapsigargin, reference compound]
GDF15 mRNA in Huh7 cells ([1]; 1 μM, 6 h): increased

poly(I:C) [reference compound]
hepatic Gdf15 mRNA ([6]; IP 10 mg/kg): increased

B1: GDF15 protein: Growth differentiation factor 15, circulating secretory protein (protein, UniProt Q99988 195-308, looked up)
Growth/differentiation factor …: ARARNGDHCPLGPGRCCRLHTVRASLEDLGWADWVLSPREVQVTMCIGACPSQFRAANMHAQIKTSLHRLKPDTVPAPCCVPASYNPMVLIQKTDTGVSLQTYDDLLAKDCHCI
half-life of circulating protein [13]: 3 h

— paper PMC9386786 (Cell metabolism, 2022)
